Results collected from several papers.
Lines come from different studies, so protocols differ.
EGFR del746-750: Epidermal growth factor receptor (EGFR, Homo sapiens, UniProt P00533, del746-750)
EGFR del752-759: Epidermal growth factor receptor (EGFR, Homo sapiens, UniProt P00533, del752-759)
EGFR L858R/T790M: Epidermal growth factor receptor (EGFR, Homo sapiens, UniProt P00533, L858R/T790M)
EGFR del747-750/T751S: Epidermal growth factor receptor (EGFR, Homo sapiens, UniProt P00533, del747-750/T751S)
EGFR L858R: Epidermal growth factor receptor (EGFR, Homo sapiens, UniProt P00533, L858R)
EGFR G719C: Epidermal growth factor receptor (EGFR, Homo sapiens, UniProt P00533, G719C)
EGFR del747-752/P753S: Epidermal growth factor receptor (EGFR, Homo sapiens, UniProt P00533, del747-752/P753S)
EGFR L861Q: Epidermal growth factor receptor (EGFR, Homo sapiens, UniProt P00533, L861Q)
EGFR T790M: Epidermal growth factor receptor (EGFR, Homo sapiens, UniProt P00533, T790M)

SMILES | target | assay | setting | remaining binding
CCC(=O)N[C@H]1CC[C@@H](C(=O)N(C)c2ccc(-c3nc4ccccc4o3)cc2)C1 | EGFR del746-750 | cell-free assay, competition with immobilised ligand | 1 µM | 78%
O=C(NCCCN1CCOCC1)c1ccc(Nc2nccc(-c3cc4ccccc4s3)n2)cc1 | EGFR del752-759 | binding, competition with immobilised ligand | 1 µM | 100%
CNC(=O)[C@@H]1CC[C@@H](n2c(-c3ccc4cnccc4c3)nc3ccc(C(=O)NCc4cccc(C(N)=O)c4)cc32)C1 | EGFR L858R/T790M | binding, competition with immobilised ligand | 1 µM | 92%
CC(=O)Nc1c(C(C)=O)c(=O)n(C)c2nc(-c3ccc(Cl)cc3Cl)c(-c3ccc(Cl)cc3)cc12 | EGFR del747-750/T751S | cell-free assay, competition with immobilised ligand | 1 µM | 100%
CN1CCN(c2ccc(Nc3nccc(-c4ccccc4)n3)cc2C(F)(F)F)CC1 | EGFR del746-750 | binding | 10 µM | 56%
COc1cnc(Nc2cccc(S(N)(=O)=O)c2)nc1N1CCN(c2ccccc2)C(=O)C1 | Epidermal growth factor receptor (EGFR, Homo sapiens, UniProt P00533, A750P/del747-749) | binding, competition with immobilised ligand | 1 µM | 92%
O=C(c1ccc(Nc2nccc(-c3cc4ccccc4s3)n2)cc1)N1CCC(N2CCCC2)CC1 | EGFR L858R | binding, competition with immobilised ligand | 1 µM | 100%
CN(C)c1nccc(-c2cnn3ncccc23)n1 | EGFR G719C | binding | 1 µM | 100%
O=C(NCC1CCOCC1)c1n[nH]cc1NC(=O)c1c(F)cccc1F | EGFR del746-750 | binding, competition with immobilised ligand | 1 µM | 100%
CN(CCCC(F)(F)F)c1nccc(-c2cnn3ncccc23)n1 | EGFR G719C | binding | 1 µM | 100%
COc1cnc(Nc2cccc(S(N)(=O)=O)c2)nc1N1CCN(c2ccccc2)CC1 | EGFR G719C | binding, competition with immobilised ligand | 1 µM | 100%
O=C1NC(c2ccccn2)Sc2ccccc21 (centres unmarked) | EGFR del747-750/T751S | cell-free assay, competition with immobilised ligand | 1 µM | 68%
O=C(c1ccc(Nc2ncc(Cl)c(-c3ccc(Cl)s3)n2)cc1)N1CCC(N2CCCC2)CC1 | EGFR L858R | binding, competition with immobilised ligand | 1 µM | 72%
F[C@@H]1CCN(c2nccc(-c3cnn4ncccc34)n2)C1 | Epidermal growth factor receptor (EGFR, Homo sapiens, UniProt P00533, G719S) | binding | 1 µM | 100%
CCN1CCN(Cc2ccc(C(=O)Nc3ccc(C)c(Oc4ccc5c(c4)CC(=O)N5)c3)cc2C(F)(F)F)CC1 | EGFR L858R | binding, competition with immobilised ligand | 1 µM | 100%
CN1CCN(c2ccc(Nc3nccc(-c4cccc([N+](=O)[O-])c4)n3)cc2C(F)(F)F)CC1 | EGFR L858R/T790M | binding | 10 µM | 29%

SMILES | target | assay | setting | remaining binding
c1cncc(-c2cccc(Nc3nccc(NC4CCCCC4)n3)c2)c1 | EGFR del747-752/P753S | binding, competition with immobilised ligand | 10 µM | 42%
CCC(=N\O)/C(C)=C/c1ccc(F)cc1 | EGFR L858R | cell-free assay, competition with immobilised ligand | 1 µM | 65%
C[C@H]1CCN(c2nccc(-c3cnn4ncccc34)n2)C1 | EGFR L861Q | binding | 1 µM | 81%
O=C(Nc1c[nH]nc1C(=O)NC1CCNCC1)c1cc(F)cc(F)c1 | EGFR T790M | binding, competition with immobilised ligand | 1 µM | 100%
O=C(c1ccc(Nc2ncc(Cl)c(-c3cc4ccccc4s3)n2)cc1)N1CCC(N2CCCC2)CC1 | EGFR T790M | binding, competition with immobilised ligand | 1 µM | 58%
Nc1ncc2c(n1)-c1c([nH]c3ccc(C#CC4CC4)cc13)CCCC2 | EGFR G719C | binding, competition with immobilised ligand | 1 µM | 91%
O=C(N1CCS(=O)(=O)CC1)N1C[C@H](c2ccc(OC(F)(F)F)cc2)C[C@H](c2nc(C3CC3)no2)C1 | EGFR L858R | cell-free assay, competition with immobilised ligand | 1 µM | 100%
CC1CCCN1c1nccc(-c2cnn3ncccc23)n1 (centres unmarked) | EGFR L858R/T790M | binding | 1 µM | 100%
N#Cc1ccc(Nc2ccc3[nH]c(=O)[nH]c3c2)c(Cl)c1 | EGFR del752-759 | cell-free assay, competition with immobilised ligand | 1 µM | 100%
COc1ncc2cc3ccccc3nc2c1C#N | EGFR L861Q | cell-free assay, competition with immobilised ligand | 5 µM | 100%
N[C@@H]1CCN(c2nccc(-c3cnn4ncccc34)n2)C1 | EGFR L858R/T790M | binding | 1 µM | 100%
O=C(NCCCN1CCOCC1)c1ccc(Nc2ncc(Cl)c(-c3ccc(Cl)s3)n2)cc1 | EGFR del747-750/T751S | binding, competition with immobilised ligand | 1 µM | 100%
CO[C@@H](C)c1c(Nc2ccc([C@H](N(C)C(=O)C3CCS(=O)(=O)CC3)C(F)(F)F)cc2)cnc2cc(Cl)nn12 | EGFR T790M | cell-free assay, competition with immobilised ligand | 1 µM | 90%
CN(C)c1ncc(F)c(-c2cnn3ncccc23)n1 | EGFR del746-750 | binding | 1 µM | 100%
C[C@@H](c1cccc(C#N)c1)n1cc(Cl)cc(C(N)=O)c1=N | EGFR L858R | cell-free assay, competition with immobilised ligand | 1 µM | 100%
Cc1cnc(Nc2ccc(C(=O)N3CCC(N4CCCC4)CC3)cc2)nc1-c1cc2ccccc2s1 | EGFR del747-752/P753S | binding, competition with immobilised ligand | 1 µM | 100%
